Values joined by “and” are separate entries in the source; they are usually repeats but may differ in a detail not shown here. Identical values can stand only once. Active and inactive are the calls of the source. No cut-off for these calls is given here.
Tests used:
[1] = biological target: Focal adhesion kinase 1 (Homo sapiens) (UniProt Q05397); test: Activation of FAK in human Caco-2 cells assessed as fold increase in FAK Tyr397 phosphorylation at 10 nM incubated for 1 hr by Western blot analysis relative to control; type: cell-based; conditions: filed as activator
Sequence of Focal adhesion kinase 1 (Homo sapiens) (Q05397 2-1052 limits assumed): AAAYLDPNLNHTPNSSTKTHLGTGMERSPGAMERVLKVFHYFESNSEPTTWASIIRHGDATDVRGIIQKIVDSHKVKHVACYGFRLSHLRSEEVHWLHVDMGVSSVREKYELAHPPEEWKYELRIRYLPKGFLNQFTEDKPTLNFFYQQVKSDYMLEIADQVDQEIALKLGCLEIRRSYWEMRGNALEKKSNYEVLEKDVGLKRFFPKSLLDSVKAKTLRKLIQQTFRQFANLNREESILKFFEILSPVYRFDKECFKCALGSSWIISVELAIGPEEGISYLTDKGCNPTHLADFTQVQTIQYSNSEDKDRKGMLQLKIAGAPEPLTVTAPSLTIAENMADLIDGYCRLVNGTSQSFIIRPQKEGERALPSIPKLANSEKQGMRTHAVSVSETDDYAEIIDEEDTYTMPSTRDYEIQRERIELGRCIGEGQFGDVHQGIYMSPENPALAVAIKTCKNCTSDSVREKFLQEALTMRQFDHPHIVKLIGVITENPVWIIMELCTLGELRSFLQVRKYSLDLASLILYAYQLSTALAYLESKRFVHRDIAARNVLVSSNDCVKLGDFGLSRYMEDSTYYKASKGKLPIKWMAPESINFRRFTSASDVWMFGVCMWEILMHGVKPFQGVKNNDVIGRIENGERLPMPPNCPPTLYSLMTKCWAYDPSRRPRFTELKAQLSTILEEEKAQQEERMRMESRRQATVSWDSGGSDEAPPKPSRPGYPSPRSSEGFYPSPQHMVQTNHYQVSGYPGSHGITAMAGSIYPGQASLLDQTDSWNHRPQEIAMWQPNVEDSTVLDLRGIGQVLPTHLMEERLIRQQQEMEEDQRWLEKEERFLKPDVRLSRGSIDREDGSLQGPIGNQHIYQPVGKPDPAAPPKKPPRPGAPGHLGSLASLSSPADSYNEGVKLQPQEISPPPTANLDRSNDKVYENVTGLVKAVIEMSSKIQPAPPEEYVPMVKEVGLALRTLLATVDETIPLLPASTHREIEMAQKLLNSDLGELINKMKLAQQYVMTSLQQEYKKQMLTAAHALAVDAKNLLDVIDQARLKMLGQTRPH
Method in brief: (§1)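 Caco-2 cells were exposed to compound at 10 nM, with DMSO vehicle as control. At least eight separate experiments were run and the data pooled, reported as mean ± standard error.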

[2] = biological target: Focal adhesion kinase 1 (Homo sapiens) (UniProt Q05397); test: Activation of FAK in human Caco-2 cells assessed as increase in FAK Tyr397 phosphorylation at 10 nM incubated for 1 hr by Western blot analysis; type: cell-based; conditions: filed as activator; method in brief: as §1
[3] = biological target: Focal adhesion kinase 1 (Homo sapiens) (UniProt Q05397); test: Activation of FAK in human Caco-2 cells assessed as increase in FAK Tyr397 phosphorylation incubated for 1 hr by Western blot analysis; type: cell-based; conditions: filed as activator, dose 10-1000 nM
Caco-2 = test: Induction of wound closure in human Caco-2 cells at 10 nM in presence of hydroxyurea measured upto 24 hrs by inverted light microscopy based wound healing assay; type: functional, cell-based; conditions: time hrs <=24
[4] = Tmax in C57BL/6 mouse at 900 ug/kg, ip measured upto 12 hrs by LC-MS/MS analysis; type: ADME, organism-based; conditions: in vivo, 0.9 mg/kg, dose 900 µg/kg
Method in brief: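 Single intraperitoneal dose of 900 μg/kg in C57BL/6 mice. Compound was first dissolved in DMSO, then diluted in 100 μL normal saline (final DMSO 2.5% in the injected solution). Plasma concentration was followed over time after dosing.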

[5] = Toxicity in C57BL/6 mouse assessed as body weight at 900 ug/kg, ip administered for every 6 hrs for 3 days and measured on day 4 (reference value: 9.16 +/- 0.62 %); type: organism-based; conditions: in vivo, 0.9 mg/kg, dose 900 µg/kg
Mus musculus = test: Antiinflammatory activity against ischemic jejunal ulcer C57BL/6J mouse model assessed as ulcer area at 900 ug/kg, ip administered for every 6 hrs for 3 days and measured on day 4 by imaging analysis (reference value: 3.26 +/- 0.47 mm2); conditions: dose 900 µg/kg; time 4 day

| fold change (FC) [1] | Activity [2] | Activity [3] | SMILES | Activity (Caco-2) | further results |
| --- | --- | --- | --- | --- | --- |
| 1 | – | – | O=C(Nc1cc(C(F)(F)F)ccc1N1CCS(=O)(=O)CC1)N1CCCC1c1ccncc1 (centres undefined) | – | – |
| 1.4 | Active | Dose-dependent effect | COc1ccc(C(CNC(=O)Nc2cc(C(F)(F)F)ccc2N2CCOCC2)N(C)C)cc1 (centres undefined) | Active | – |
| 1 | – | – | CN(C)C(CNC(=O)Nc1cc(C(F)(F)F)ccc1N1CCOCC1)c1ccccc1 (centres undefined) | – | – |
| 1.5 and 1 | Active | Dose-dependent effect | O=C(Nc1cc(C(F)(F)F)ccc1N1CCOCC1)N1CCCC1c1ccncc1 (centres undefined) | Active | Tmax [4]: 1 h; Activity [5]: 6.33%; Activity (Mus musculus): 1.57 mm2 |
| 1.1 | – | – | O=C(Nc1ccccc1N1CCOCC1)N1CCCC1c1ccncc1 (centres undefined) | – | – |
| – | Active | Dose-dependent effect | O=C(Nc1cc(C(F)(F)F)ccc1N1CCOCC1)N1CCCC1C1CCCCC1 (centres undefined) | Active | – |
| 1.4 | Active | Dose-dependent effect | O=C(Nc1cc(C(F)(F)F)ccc1N1CCOCC1)N1CCCC1c1ccccc1 (centres undefined) | Active | – |
| 1 | – | – | CC1CN(c2ccc(C(F)(F)F)cc2NC(=O)N2CCCC2c2ccncc2)CC(C)O1 (centres undefined) | – | – |
| 0.9 | – | – | CN1CCN(c2ccc(C(F)(F)F)cc2NC(=O)N2CCCC2c2ccncc2)CC1 (centres undefined) | – | – |
| 1.1 | – | – | O=C(Nc1cc(C(F)(F)F)ccc1N1CCOCC1)N1CCCC1c1ccc(O)cc1 (centres undefined) | – | – |

— ChEMBL document CHEMBL4680370, “Discovery of Novel Small-Molecule FAK Activators Promoting Mucosal Healing” (ACS Med Chem Lett, 2021)
